Data as given in ChEMBL document CHEMBL3244145, “Synthesis and quantitative structure--activity relationships of some antibacterial 3-formylrifamycin SV N-(4-substituted phenyl)piperazinoacethydrazones” (J Med Chem, 1978).
Converted amounts (≈) assume the structure as drawn. The source made the active and inactive calls. No cut-off for these calls is given here.

Assays:
[1] = test system: Staphylococcus aureus; assay: Antimicrobial activity against Staphylococcus aureus 11 by serial dilution method; format: functional; conditions: for MIC: Staphylococcus aureus, 11
[2] = test system: Clostridium perfringens; assay: Antimicrobial activity against Clostridium perfringens 2 by serial dilution method; format: functional; conditions: for MIC: Clostridium perfringens, 2
Method in brief: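 Broth MICs were determined by serial dilution of the hydrazones, run in triplicate. Where results differed, the standard deviation of the three determinations is reported.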

[3] = test system: L929; assay: Cytotoxicity against mouse L929 cells by microscopic analysis; format: cell-based
[4] = test system: Bacillus subtilis; assay: Antimicrobial activity against Bacillus subtilis 104 by serial dilution method; format: functional; conditions: for MIC: Bacillus subtilis, 104
[5] = test system: Vaccinia virus; assay: Antiviral activity against Vaccinia virus infected in L929 cells assessed as reduction in plaque formation after 3 to 4 days by crystal violet staining method; format: functional, organism-based; conditions: Orthopoxvirus vaccinia
[6] = test system: Mycolicibacterium phlei; assay: Antimicrobial activity against Mycobacterium phlei 111 by serial dilution method; format: functional; conditions: for MIC: Mycolicibacterium phlei, 111
[7] = test system: Mycobacterium tuberculosis; assay: Antimicrobial activity against Mycobacterium tuberculosis H37Rv by agar dilution method; format: functional; conditions: for MIC: Mycobacterium tuberculosis, H37Rv
Method in brief: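 Agar dilution: the hydrazone is dissolved in warm Middlebrook agar and serially diluted into two quadrants of a quartered dish, with two drug-free quadrants. After cooling, 0.1 mL of M. tuberculosis suspension (McFarland no. 1, set spectrophotometrically) is inoculated. Plates are incubated 14 days at 37 °C under 5% CO2 and scored for colonies. Run in duplicate.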

Row | SMILES | log(1/C) [1] | MIC [1] [mg/L] | log(1/C) [2] | MIC [2] [mg/L] | Activity [3] | log(1/C) [4] | MIC [4] [mg/L] | Activity [5] | log(1/C) [6] | MIC [6] [mg/L] | log(1/C) [7] | MIC [7] [mg/L]
1 | CO[C@H]1/C=C/O[C@@]2(C)Oc3c(C)c(O)c4c(O)c(c(/C=N/NC(=O)CN5CCN(c6ccc(NC(C)=O)cc6)CC5)c(O)c4c3C2=O)NC(=O)/C(C)=C\C=C\[C@H](C)[C@H](O)[C@@H](C)[C@@H](O)[C@@H](C)[C@H](OC(C)=O)[C@@H]1C | 7.22 | 0.06 (≈ 0.0601 µM) | 8 | 0.01 (≈ 0.01 µM) | Toxic | 4.92 | 12 (≈ 12 µM) | inactive | 4.59 | 31 (≈ 31 µM) | 4.74 | 18 (≈ 18 µM)
2 | COc1ccc(N2CCN(CC(=O)N/N=C/c3c4c(O)c5c(O)c(C)c6c(c5c3O)C(=O)[C@@](C)(O/C=C/[C@H](OC)[C@@H](C)[C@@H](OC(C)=O)[C@H](C)[C@H](O)[C@H](C)[C@@H](O)[C@@H](C)/C=C/C=C(/C)C(=O)N4)O6)CC2)cc1 | 7.26 | 0.054 (≈ 0.0555 µM) | 8.14 | 0.007 (≈ 0.0072 µM) | Toxic | 4.93 | 11.3 (≈ 11.6 µM) | inactive | 5.27 | 5.25 (≈ 5.4 µM) | 4.81 | 15 (≈ 15.4 µM)
3 | CO[C@H]1/C=C/O[C@@]2(C)Oc3c(C)c(O)c4c(O)c(c(/C=N/NC(=O)CN5CCN(c6ccc(C(C)C)cc6)CC5)c(O)c4c3C2=O)NC(=O)/C(C)=C\C=C\[C@H](C)[C@H](O)[C@@H](C)[C@@H](O)[C@@H](C)[C@H](OC(C)=O)[C@@H]1C | 7.56 | 0.027 (≈ 0.0274 µM) | 8.52 | 0.003 (≈ 0.00305 µM) | Toxic | 5.3 | 4.9 (≈ 4.98 µM) | inactive | 5.48 | 3.25 (≈ 3.3 µM) | 5.04 | 9 (≈ 9.14 µM)
4 | CO[C@H]1/C=C/O[C@@]2(C)Oc3c(C)c(O)c4c(O)c(c(/C=N/NC(=O)CN5CCN(c6ccc([N+](=O)[O-])cc6)CC5)c(O)c4c3C2=O)NC(=O)/C(C)=C\C=C\[C@H](C)[C@H](O)[C@@H](C)[C@@H](O)[C@@H](C)[C@H](OC(C)=O)[C@@H]1C | 7.6 | 0.025 (≈ 0.0253 µM) | 8.3 | 0.005 (≈ 0.00507 µM) | Toxic | 4.9 | 12.3 (≈ 12.5 µM) | inactive | 4.93 | 11.5 (≈ 11.7 µM) | 4.74 | 18 (≈ 18.2 µM)
5 | CO[C@H]1/C=C/O[C@@]2(C)Oc3c(C)c(O)c4c(O)c(c(/C=N/NC(=O)CN5CCN(c6ccc(C(C)(C)C)cc6)CC5)c(O)c4c3C2=O)NC(=O)/C(C)=C\C=C\[C@H](C)[C@H](O)[C@@H](C)[C@@H](O)[C@@H](C)[C@H](OC(C)=O)[C@@H]1C | 7.49 | 0.033 (≈ 0.0331 µM) | 8.7 | 0.002 (≈ 0.002 µM) | Toxic | 5.32 | 4.8 (≈ 4.81 µM) | inactive | 5.44 | 3.63 (≈ 3.64 µM) | 5.12 | 7.5 (≈ 7.51 µM)
6 | CO[C@H]1/C=C/O[C@@]2(C)Oc3c(C)c(O)c4c(O)c(c(/C=N/N5CCN(C)CC5)c(O)c4c3C2=O)NC(=O)/C(C)=C\C=C\[C@H](C)[C@H](O)[C@@H](C)[C@@H](O)[C@@H](C)[C@H](OC(C)=O)[C@@H]1C [RIFAMPIN] | > 8.07 | < 0.007 | 8.44 | 0.003 (≈ 0.00365 µM) | – | 6.59 | 0.21 (≈ 0.255 µM) | – | 6.48 | 0.27 (≈ 0.328 µM) | 5.91 | 1 (≈ 1.22 µM)
7 | CO[C@H]1/C=C/O[C@@]2(C)Oc3c(C)c(O)c4c(O)c(c(/C=N/NC(=O)CN5CCN(c6ccc(C(F)(F)F)cc6)CC5)c(O)c4c3C2=O)NC(=O)/C(C)=C\C=C\[C@H](C)[C@H](O)[C@@H](C)[C@@H](O)[C@@H](C)[C@H](OC(C)=O)[C@@H]1C | 7.62 | 0.024 (≈ 0.0238 µM) | 8.7 | 0.002 (≈ 0.00198 µM) | Toxic | 5.01 | 9.8 (≈ 9.7 µM) | inactive | 5.14 | 7.38 (≈ 7.31 µM) | 4.75 | 18 (≈ 17.8 µM)
8 | CO[C@H]1/C=C/O[C@@]2(C)Oc3c(C)c(O)c4c(O)c(c(/C=N/NC(=O)CN5CCN(c6ccc(C)cc6)CC5)c(O)c4c3C2=O)NC(=O)/C(C)=C\C=C\[C@H](C)[C@H](O)[C@@H](C)[C@@H](O)[C@@H](C)[C@H](OC(C)=O)[C@@H]1C | 7.4 | 0.038 (≈ 0.0397 µM) | 8.14 | 0.007 (≈ 0.00732 µM) | Toxic | 5.27 | 5.1 (≈ 5.33 µM) | inactive | 5.14 | 7 (≈ 7.32 µM) | 4.96 | 10.5 (≈ 11 µM)
9 | CO[C@H]1/C=C/O[C@@]2(C)Oc3c(C)c(O)c4c(O)c(c(/C=N/NC(=O)CN5CCN(c6ccc(F)cc6)CC5)c(O)c4c3C2=O)NC(=O)/C(C)=C\C=C\[C@H](C)[C@H](O)[C@@H](C)[C@@H](O)[C@@H](C)[C@H](OC(C)=O)[C@@H]1C | 7.06 | 0.084 (≈ 0.0875 µM) | 8.51 | 0.005 (≈ 0.00521 µM) | Toxic | 5.3 | 4.8 (≈ 5 µM) | inactive | 5.22 | 5.75 (≈ 5.99 µM) | 4.81 | 15 (≈ 15.6 µM)
10 | CO[C@H]1/C=C/O[C@@]2(C)Oc3c(C)c(O)c4c(O)c(c(/C=N/NC(=O)CN5CCN(c6ccc(Oc7ccccc7)cc6)CC5)c(O)c4c3C2=O)NC(=O)/C(C)=C\C=C\[C@H](C)[C@H](O)[C@@H](C)[C@@H](O)[C@@H](C)[C@H](OC(C)=O)[C@@H]1C | 7.74 | 0.019 (≈ 0.0184 µM) | 8.11 | 0.008 (≈ 0.00774 µM) | Toxic | 5.32 | 5 (≈ 4.83 µM) | inactive | 5.24 | 6 (≈ 5.8 µM) | 4.84 | 15 (≈ 14.5 µM)
11 | CO[C@H]1/C=C/O[C@@]2(C)Oc3c(C)c(O)c4c(O)c(c(/C=N/NC(=O)CN5CCN(c6ccc(Cl)cc6)CC5)c(O)c4c3C2=O)NC(=O)/C(C)=C\C=C\[C@H](C)[C@H](O)[C@@H](C)[C@@H](O)[C@@H](C)[C@H](OC(C)=O)[C@@H]1C | 7.43 | 0.036 (≈ 0.0369 µM) | 8.21 | 0.006 (≈ 0.00614 µM) | Toxic | 5.31 | 4.8 (≈ 4.92 µM) | inactive | 5.19 | 6.38 (≈ 6.53 µM) | 4.91 | 12 (≈ 12.3 µM)
12 | CO[C@H]1/C=C/O[C@@]2(C)Oc3c(C)c(O)c4c(O)c(c(/C=N/NC(=O)CN5CCN(c6ccccc6)CC5)c(O)c4c3C2=O)NC(=O)/C(C)=C\C=C\[C@H](C)[C@H](O)[C@@H](C)[C@@H](O)[C@@H](C)[C@H](OC(C)=O)[C@@H]1C | 7.22 | 0.057 (≈ 0.0605 µM) | 8.13 | 0.007 (≈ 0.00743 µM) | Toxic | 5.24 | 5.4 (≈ 5.73 µM) | inactive | 5.12 | 7.13 (≈ 7.57 µM) | 5.03 | 8.7 (≈ 9.23 µM)
13 | CO[C@H]1/C=C/O[C@@]2(C)Oc3c(C)c(O)c4c(O)c(c(/C=N/NC(=O)CN5CCN(c6ccc(C#N)cc6)CC5)c(O)c4c3C2=O)NC(=O)/C(C)=C\C=C\[C@H](C)[C@H](O)[C@@H](C)[C@@H](O)[C@@H](C)[C@H](OC(C)=O)[C@@H]1C | 7.07 | 0.082 (≈ 0.0848 µM) | 8.14 | 0.007 (≈ 0.00724 µM) | Toxic | 4.77 | 16.3 (≈ 16.9 µM) | inactive | 4.65 | 21.5 (≈ 22.2 µM) | 4.72 | 18.6 (≈ 19.2 µM)
14 | CO[C@H]1/C=C/O[C@@]2(C)Oc3c(C)c(O)c4c(O)c(c(/C=N/NC(=O)CN5CCN(c6ccc(Br)cc6)CC5)c(O)c4c3C2=O)NC(=O)/C(C)=C\C=C\[C@H](C)[C@H](O)[C@@H](C)[C@@H](O)[C@@H](C)[C@H](OC(C)=O)[C@@H]1C | 7.46 | 0.035 (≈ 0.0343 µM) | 8.23 | 0.006 (≈ 0.00588 µM) | Toxic | 5.31 | 5 (≈ 4.9 µM) | inactive | 5.22 | 6.13 (≈ 6 µM) | 5.08 | 8.4 (≈ 8.23 µM)
15 | CCc1ccc(N2CCN(CC(=O)N/N=C/c3c4c(O)c5c(O)c(C)c6c(c5c3O)C(=O)[C@@](C)(O/C=C/[C@H](OC)[C@@H](C)[C@@H](OC(C)=O)[C@H](C)[C@H](O)[C@H](C)[C@@H](O)[C@@H](C)/C=C/C=C(/C)C(=O)N4)O6)CC2)cc1 | 7.57 | 0.026 (≈ 0.0268 µM) | 8.51 | 0.003 (≈ 0.00309 µM) | Toxic | 5.25 | 5.5 (≈ 5.67 µM) | inactive | 5.16 | 6.75 (≈ 6.96 µM) | 4.72 | 18.6 (≈ 19.2 µM)
